Screens from PubChem.
TbMetRS inhib: T. brucei MetRS inhibitors, primary screen, biochemical, luminescence; methionyl-tRNA synthetase (Trypanosoma brucei brucei); purified T. brucei MetRS, ATP depletion, Kinase-Glo luminescence; AID 624268, 2012; hit rate 0.4% among 360,000; inhibition, % at 11.9 µM;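 active means inhibition above a per-plate cutoff of the control wells' mean inhibition plus 3 SD, cut at about 5.5% in these data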;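 further: 0% = DMSO wells median and 100% = median of wells with control inhibitor compound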
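Assay system: T. brucei methionyl-tRNA synthetase, purified | Medium: HEPES buffer with MgCl2, KCl, DTT, spermine, BSA, pyrophosphatase | Compound: 11.9 µM single point | Incubation: 15 min enzyme-compound preincubation, 2 h reaction, 10 min detection, 25 °C | Measured by: Kinase-Glo luciferase luminescence reporting remaining unconsumed ATP | Measure: % inhibition normalized to control-well medians | Replication: Singlicate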
NALP3 yeast inh: NALP3 inflammasome inhibitors in reconstituted yeast, primary screen, luminescence, uHTS; Yeast reconstituted NLRP3/ASC/caspase-1, beta-gal luminescence, 24 h; AID 2825, 2010; inhibition, % at 10 µM; hit rate 0.39% among 330,000;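 active means inhibition of 50% or more; inactive means inhibition below 50%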;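 further: plate controls were induced DMSO wells for no effect and uninduced yeast grown without galactose for full effect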
MC4R ag barr: MC4R agonists recruiting beta-arrestin, primary screen, cell-based, luminescence, agonist arm of biased-ligand search; AID 540308, 2011; activation, % at 8.9 µM; U2OS MC4R beta-arrestin complementation; percent of melanotan II response, DMSO zero; hit rate 0.98% among 360,000;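 active means activation above a per-plate cutoff, the mean activation of sample wells on that plate plus 3 SD, cut at about 8% in these data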
Target sequence (P32245 whole entry, looked up): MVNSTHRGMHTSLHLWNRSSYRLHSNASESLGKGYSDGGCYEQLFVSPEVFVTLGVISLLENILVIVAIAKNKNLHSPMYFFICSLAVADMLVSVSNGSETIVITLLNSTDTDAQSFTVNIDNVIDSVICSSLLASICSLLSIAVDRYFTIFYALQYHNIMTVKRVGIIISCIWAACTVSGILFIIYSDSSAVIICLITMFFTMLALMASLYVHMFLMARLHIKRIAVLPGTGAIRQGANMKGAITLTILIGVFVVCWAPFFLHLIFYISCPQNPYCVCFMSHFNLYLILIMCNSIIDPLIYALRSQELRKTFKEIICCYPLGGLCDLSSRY
MC4R antag cAMP: MC4R antagonists of cAMP signaling, primary screen, cell-based, TR-FRET, antagonist arm of biased-ligand search; inhibition, % at 6.5 µM; hit rate 0.48% among 360,000; Melanocortin receptor 4 (Homo sapiens), P32245; MC4R-expressing cells, MTII-stimulated cAMP, LANCE TR-FRET;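 active means inhibition above its plate's cutoff, the mean of tested wells on that plate plus 3 SD, cut at about 29% in these data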;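 further: 0% = Melanotan II alone and 100% = Melanotan II plus saturating MCL0020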
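system = U2OS cells with stable human MC4R expression | also added = Melanotan II challenge after compound preincubation | dosing = one concentration, 6.5 µM nominal | incubation = compound 30 min, challenge 1 h, detection 1 h | measured by = TR-FRET with Eu-cAMP and labeled anti-cAMP, 671 nm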
Bfl-1 A1 inh: caspase 3/7 activation in MEF A1-2A-BIM cells, primary screen, A1 inhibitor project, cell-based, luminescence, HTS; Caspase-Glo 3/7 luminescence, 3 h; percent of clofoctol response, vehicle zero; hit rate 0.066% among 330,000; caspase activation, % (no concentration beside the values); AID 2462, 2010;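 active means over half of replicate activation scores above 10%, or exactly half above 10 with the replicate mean above 10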
NALP1 inh: NALP1 inflammasome inhibitors in reconstituted yeast, colorimetric, S. cerevisiae, triplicate retest | S. cerevisiae NALP1/ASC/caspase-1 growth, X-gal OD620, 72 h | inhibition, % at 10 µM | hit rate 0.61% among 280,000 | AID 2071, 2009; in the data active means inhibition mostly above about 24%, no sharp cut-off; inactive means mostly below about 32%
MC4R barr ag: MC4R beta-arrestin agonists, retest, confirmation, cell-based, luminescence, U2OS; AID 602192, 2012; hit rate 31% among 2,400; shares compounds with MC4R ag barr; activation, % at 8.9 µM; U2OS MC4R beta-arrestin recruitment; scaled DMSO 0%, Melanotan II 100%;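 active means mean activation across replicates above the hit cutoff set in the earlier primary screen, cut at about 8% in these data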
MOR DOR agonist: agonists of MOR-DOR heterodimerization, counter-screen for MC4R biased agonist project, cell-based, luminescence | shares compounds with MC4R ag barr | U2OS PathHunter beta-arrestin, beta-gal luminescence; percent of deltorphin B response, DMSO zero | activation, % at 9.2 µM | hit rate 5.8% among 2,400 | AID 602194, 2012;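 active means mean activation across replicates exceeds the hit threshold derived in the earlier primary screen, cut at about 18% in these data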;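 further: 100% = deltorphin B at 0.9 µM final and 0% = DMSO alone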
An asterisk follows results filed as active; / = no result given. The list is not random: actives were taken first. Their share in the collection is about 2.5%.

SMILES	TbMetRS inhib	NALP3 yeast inh	MC4R ag barr	MC4R antag cAMP	Bfl-1 A1 inh	NALP1 inh	MC4R barr ag	MOR DOR agonist
COc1ccc(C(=O)CSc2nc3ccccc3n2CC(=O)c2ccccc2)cc1	0	23	-2	10	0	-14	/	/
COc1cc(CNC2CCCC2)cc(Cl)c1OCc1ccc(F)cc1	-1	19	6	-4	0	36	/	/
O=C(CCc1ccccc1)NC(NC(=S)Nc1ccc(Br)cc1)C(Cl)(Cl)Cl (stereo not drawn)	0	2	13*	21	1	7	5	6
O=C(COc1ccccc1)N[C@@H]1c2ccccc2CC[C@H]1OCc1ccccc1	-2	/	1	-2	/	/	/	/
CC(=O)Oc1ccccc1-c1nc(/C=C/c2ccccc2)no1	-1	31	-1	5	-5	6	/	/
CC(C)c1ccc(NC(=O)COC(=O)/C=C/c2cccc([N+](=O)[O-])c2)cc1	0	9	16*	1	0	20	1	3
COC1CC(=O)C2OC(c3ccccc3)OCC2O1 (stereo not drawn)	0	/	0	12	/	/	/	/
Cc1ccccc1Cn1ccc(NC(=O)c2cc3nc(-c4ccco4)cc(C(F)(F)F)n3n2)n1	0	5	15*	11	0	-4	-1	5
Cc1cccc(NC(=O)CCCN2C(=O)c3cccc4cccc(c34)C2=O)c1	-1	9	3	0	0	14	/	/
CN1CCS/C1=C/C=C1\SC(=S)N(CC(=O)O)C1=O	0	21	-3	-38	0	-20	/	/
O=C1N/C(=C/c2cccn2-c2ccccc2)C(=O)N1Cc1ccc(F)cc1	0	2	17*	-7	2	22	2	5
CCOC(=O)c1[nH]c(COC(=O)CCOc2ccccc2OC)c(C(=O)OCC)c1C	0	10	16*	5	-1	27	2	6
O=C(NC(=S)Nc1ccccc1O)c1ccc(-c2ccc(Cl)cc2)o1	-1	24	30*	2	1	-8	2	10
CNc1nc(NCc2ccccc2)c2ccccc2n1	2	21	-2	3	1	16	/	/
Cc1cc(CSc2ccccc2)ccc1NC(=O)c1ccc(Cl)c([N+](=O)[O-])c1	0	21	22*	11	0	6	3	5
C1CC(=NN=C2CCSCC2)CCS1	0	/	-1	0	/	/	/	/
Cc1sc2nc(CSc3cccc(C(F)(F)F)c3)[nH]c(=O)c2c1C	-1	6	16*	-10	0	14	5	3
COc1cc(NC(=O)c2cccs2)c(OC)cc1NC(=O)CCC(=O)Nc1ccc(C)cc1	0	10	13*	12	0	9	3	1
C=CCC[C@H](Cc1ccc(F)cc1)C(=O)OC[C@H](Cc1c[nH]c2ccccc12)NC(=O)[C@@H](CC=C)CC(=O)N[C@@H](CO)Cc1ccccc1	0	33	24*	8	1	/	15*	9
Cc1ccc(C(=O)N/C(=C\c2ccco2)C(=O)NCCCN2CCOCC2)cc1C	-1	17	-1	-1	0	2	/	/
O=C(NCc1ccccc1)C1=C[C@@H](c2csc3ccccc23)C[C@@H](OCCCCO)O1	/	7	/	/	0	1	/	/
COc1ccc(CN(C(=S)Nc2ccccc2)C2CC(=O)N(c3ccc(F)cc3)C2=O)cc1 (stereo not drawn)	-1	-4	2	20	0	5	/	/
Cc1cccc(NC(=O)c2ccc(COc3ccccc3)o2)n1	0	22	-1	0	-4	13	/	/
Cc1ccc(SCc2ccc(C(=O)Nc3cccc([N+](=O)[O-])c3C)cc2)cc1	-1	17	23*	4	-1	-4	6	5
COC(=O)c1ccc(C2C(Oc3ccccc3)C(=O)N2CCc2ccc(F)cc2)cc1 (stereo not drawn)	0	4	20*	11	0	16	3	5
SMILES	TbMetRS inhib	NALP3 yeast inh	MC4R ag barr	MC4R antag cAMP	Bfl-1 A1 inh	NALP1 inh	MC4R barr ag	MOR DOR agonist
C[C@@H]1CCCCO[C@H](CN(C)S(=O)(=O)c2cccs2)[C@@H](C)CN([C@H](C)CO)C(=O)c2cc(NC(=O)C3CCCCC3)ccc2O1	0	/	0	19	/	/	/	/
COC(=O)c1cc(OC)c(OC)cc1NC(=O)Nc1ccc(OC)cc1	0	13	14*	9	0	8	-1	2
O=C(Nc1cc(S(=O)(=O)N2CCCCCC2)ccc1OCC(F)(F)F)c1cnccn1	0	-2	10*	8	1	/	-1	3
COc1ccc(Cl)cc1NC(=O)CN(C)C(=O)c1cc(C)oc1C	0	22	-2	17	0	/	/	/
Cc1cc(Br)ccc1SCC(=O)OC/C(O)=C(\C#N)c1nc2ccccc2[nH]1	0	3	12*	20	0	/	3	2
CCC1CN(C(=O)Nc2ccc(C)cc2)c2cc(C)ccc2O1 (stereo not drawn)	0	26	11*	23	1	-14	-2	4
COc1ccc(-c2ccc3c(c2)C2CC3CCN2Cc2ccc(OC(F)(F)F)cc2)cc1 (stereo not drawn)	-1	/	-4	12	/	/	/	/
CN(C)c1ccc(C=NNc2nc3c([nH]2)c(=O)n(C)c(=O)n3C)cc1	0	/	-4	-21	/	/	/	/
Cc1ccc(C(C)C)c(OCc2nn(CC(=O)c3ccc(Cl)cc3)c3[n+]2CCCCC3)c1	-1	8	40*	14	0	22	19*	34*
COc1ccc(/C=N/Nc2cc(C)nc3ccc(OC)cc23)c(OC)c1	0	22	32*	-12	0	13	57*	43*
Cc1ccc(COC(=O)Cc2coc3cc(O)ccc23)cc1	0	23	9.9*	5	0	20	3	11
